Active and inactive are the calls of the source. No cut-off for these calls is given here.
Experiments:
PC-9 [1] = conditions: Homo sapiens, dose 75.0 mg/kg, route po, time 60.0 day
BaF3 [2] = assay: Inhibition of EGFR-del19 mutant in mouse BaF3 cells assessed as inhibition of ERK phosphorylation at 10 to 1000 nM incubated for 6 hrs by Western blotting analysis; format: cell-based; conditions: dose 10-1000 nM
Summary of the method: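 Ba/F3 cells carrying the stated EGFR mutant were made IL-3-independent after 1 week of 7 µM blasticidin selection. They were grown in low-glucose DMEM with 10% FBS and exposed to inhibitor for 6 h. Cells were washed in cold PBS, lysed in SDS buffer (100 mM Tris, 1% SDS, 10% glycerol) and boiled 5 min. Protein was measured by BCA, run on SDS-PAGE, transferred to PVDF, blocked in 5% BSA or milk/TBS-T, and immunoblotted.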

[3] = tested on: Epidermal growth factor receptor (Homo sapiens), P00533 [UNDEFINED MUTATION]; conditions: PC-9, dose 500.0 nM, time 48.0 hrs
[4] = tested on: Epidermal growth factor receptor (Homo sapiens), P00533 [UNDEFINED MUTATION]; conditions: PC-9, dose 500.0 nM, time 48.0 hrs; remark: listed apart in the source
BaF3 [5] = assay: Inhibition of EGFR-C797S/T790M/L858R mutant expressed in mouse BaF3 cells assessed as inhibition of ERK phosphorylation at 10 to 1000 nM incubated for 6 hrs by Western blotting analysis; format: cell-based; conditions: dose 10-1000 nM
Summary of the method: (§1)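 Ba/F3 cells expressing EGFR-L858R-series mutants treated with inhibitors for 6 h. SDS lysates quantified by BCA, run on SDS-PAGE and blotted to PVDF. Probed for phospho-EGFR (Tyr1068), total EGFR and downstream phospho-proteins.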

PC-9 [6] = conditions: Homo sapiens, dose 75.0 mg/kg, route po, time 15.0 day
BaF3 [7] = conditions: Mus musculus, dose 10-1000 nM, time 6.0 hrs
[8] = tested on: Epidermal growth factor receptor (Homo sapiens), P00533 [UNDEFINED MUTATION]; conditions: PC-9, dose 10-1000 nM
BaF3 [9] = conditions: Mus musculus, dose 30-1000 nM, time 6.0 hrs
PC-9 [10] = conditions: Homo sapiens, dose 75.0 mg/kg, route po, time 15.0 day; remark: listed apart in the source
BaF3 [11] = conditions: Mus musculus, dose 10-1000 nM, time 6.0 hrs; remark: listed apart in the source
[12] = tested on: Epidermal growth factor receptor (Homo sapiens), P00533 [UNDEFINED MUTATION]; conditions: PC-9, dose 500.0 nM, time 48.0 hrs; remark: listed apart in the source
BaF3 [13] = conditions: Mus musculus, dose 10-1000 nM
BaF3 [14] = assay: Inhibition of EGFR-C797S/T790M/L858R mutant expressed in mouse BaF3 cells assessed as inhibition of Akt phosphorylation at 10 to 1000 nM incubated for 6 hrs by Western blotting analysis; format: cell-based; conditions: dose 10-1000 nM
Summary of the method: as §1

PC-9 [15] = conditions: Homo sapiens, dose 75.0 mg/kg, route po, time 60.0 day; remark: listed apart in the source
[16] = tested on: Epidermal growth factor receptor (Homo sapiens), P00533 [UNDEFINED MUTATION]; conditions: PC-9, dose 10-1000 nM; remark: listed apart in the source
[17] = tested on: Epidermal growth factor receptor (Homo sapiens), P00533 [UNDEFINED MUTATION]; conditions: PC-9, dose 10-1000 nM; remark: listed apart in the source
PC-9 [18] = assay: Anti-tumor activity against human PC-9 cells expressing EGFR-C797S/T790M/del19 mutant xenografted in Balb-c nu/nu mouse assessed as decreased tumor growth at 75 mg/kg, po administered for 60 days and measured twice weekly in presence of panitumumab; format: functional, organism-based; conditions: time 60.0 day
Summary of the method: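 PC9 EGFR-C797S/T790M/del19 xenografts in Balb-c nu/nu mice, randomized at ~200 mm³. […] Tumour volume 0.5×length×width² measured twice weekly. Survival by Kaplan-Meier. N = 6. Mann-Whitney U test at days 16 and 23.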

[19] = tested on: Epidermal growth factor receptor (Homo sapiens), P00533 [UNDEFINED MUTATION]; conditions: PC-9, dose 500.0 nM, time 48.0 hrs; remark: listed apart in the source
PC-9 [20] = assay: Inhibition of EGFR T790M/del19 mutant in human PC-9 cells assessed as reduction in ERK phosphorylation at 10 to 1000 nM by Western blotting analysis; format: cell-based; conditions: dose 10-1000 nM
[21] = tested on: Epidermal growth factor receptor (Homo sapiens), P00533 [UNDEFINED MUTATION]; conditions: MGH121, dose 10-1000 nM
[22] = tested on: Epidermal growth factor receptor (Homo sapiens), P00533 [UNDEFINED MUTATION]; conditions: MGH121, dose 10-1000 nM; remark: listed apart in the source
MGH121 = assay: Anti-tumor activity against human MGH121 cells expressing EGFR-C797S/T790M/del19 mutant xenografted in SCID-beige mouse assessed as tumor shrinkage at 75 mg/kg, po administered for 40 days and measured twice weekly in presence of cetuximab; format: functional, organism-based; conditions: time 40.0 day
Summary of the method: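 MGH121-res2 cells (EGFR-C797S/T790M/del19) implanted s.c. in SCID-beige mice. Randomized at mean tumour ~200 mm³. […] Tumour volume 0.5×length×width² and body weight measured twice weekly. N = 6, mean ± s.d. Mann-Whitney U test on day 42.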

[23] = Toxicity against Balb-c nu/nu mouse xenografted with human PC-9 cells expressing EGFR-C797S/T790M/del19 mutant assessed as change in body weight at 75 mg/kg, po administered for 60 days and measured twice weekly in presence of panitumumab; format: organism-based; conditions: in vivo, 1440 h, time 60 day
Summary of the method: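 Mice bearing subcutaneous PC9 triple-mutant tumours in Balb-c nu/nu hosts were randomized at ~200 mm³. […] Body weights were taken twice weekly, N=6 per group.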

BaF3 [24] = assay: Inhibition of EGFR-C797S/T790M/del19 mutant in mouse BaF3 cells assessed as reduction in Akt phosphorylation incubated for 6 hrs by Western blotting analysis; format: cell-based
PC-9 [25] = conditions: Homo sapiens, dose 75.0 mg/kg, route po, time 60.0 day; remark: listed apart in the source
BaF3 [26] = assay: Inhibition of EGFR-C797S/T790M/del19 mutant in mouse BaF3 cells assessed as reduction in ERK phosphorylation incubated for 6 hrs by Western blotting analysis; format: cell-based
[27] = tested on: Epidermal growth factor receptor (Homo sapiens), P00533 [UNDEFINED MUTATION]; conditions: PC-9, dose 10-1000 nM; remark: listed apart in the source
[28] = tested on: Epidermal growth factor receptor (Homo sapiens), P00533 [UNDEFINED MUTATION]; conditions: PC-9, dose 500.0 nM, time 48.0 hrs; remark: listed apart in the source
BaF3 [29] = assay: Inhibition of EGFR-C797S/T790M/del19 mutant in mouse BaF3 cells assessed as reduction in EGFR phosphorylation incubated for 6 hrs by Western blotting analysis; format: cell-based

Epidermal growth factor receptor (Homo sapiens), P00533 [UNDEFINED MUTATION], sequence (P00533 whole entry, looked up, stated change not applied): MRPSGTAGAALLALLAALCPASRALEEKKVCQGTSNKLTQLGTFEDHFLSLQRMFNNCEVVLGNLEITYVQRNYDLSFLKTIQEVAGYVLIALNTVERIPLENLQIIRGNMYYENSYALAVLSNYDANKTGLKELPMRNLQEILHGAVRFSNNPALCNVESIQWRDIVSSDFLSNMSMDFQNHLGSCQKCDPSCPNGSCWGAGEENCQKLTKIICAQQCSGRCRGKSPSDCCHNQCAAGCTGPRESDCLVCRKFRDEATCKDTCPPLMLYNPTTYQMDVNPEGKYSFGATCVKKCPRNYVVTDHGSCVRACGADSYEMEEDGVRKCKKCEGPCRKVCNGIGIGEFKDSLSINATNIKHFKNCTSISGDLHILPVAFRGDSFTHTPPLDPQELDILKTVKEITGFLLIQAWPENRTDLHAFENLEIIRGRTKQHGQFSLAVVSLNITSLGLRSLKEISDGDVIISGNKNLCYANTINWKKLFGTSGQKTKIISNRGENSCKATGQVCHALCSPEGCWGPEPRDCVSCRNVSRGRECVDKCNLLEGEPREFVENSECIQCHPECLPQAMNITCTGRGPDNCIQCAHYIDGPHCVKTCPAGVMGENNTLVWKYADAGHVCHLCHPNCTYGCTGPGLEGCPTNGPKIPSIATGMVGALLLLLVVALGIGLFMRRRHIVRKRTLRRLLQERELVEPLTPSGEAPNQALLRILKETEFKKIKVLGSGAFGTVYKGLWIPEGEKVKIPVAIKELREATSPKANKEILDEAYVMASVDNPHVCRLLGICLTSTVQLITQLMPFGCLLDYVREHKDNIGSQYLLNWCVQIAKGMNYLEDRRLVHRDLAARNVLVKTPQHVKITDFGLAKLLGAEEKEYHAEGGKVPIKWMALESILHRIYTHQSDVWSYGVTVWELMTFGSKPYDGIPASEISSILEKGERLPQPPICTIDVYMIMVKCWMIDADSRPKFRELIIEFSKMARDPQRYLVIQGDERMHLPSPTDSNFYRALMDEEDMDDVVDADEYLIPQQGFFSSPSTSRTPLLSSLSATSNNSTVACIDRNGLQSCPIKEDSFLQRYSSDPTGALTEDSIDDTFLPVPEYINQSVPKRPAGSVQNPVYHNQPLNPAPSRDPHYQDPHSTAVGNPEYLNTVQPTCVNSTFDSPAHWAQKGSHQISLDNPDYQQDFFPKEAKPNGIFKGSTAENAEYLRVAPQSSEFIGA

inhibition [3]: Active | inhibition [4]: Active | inhibition [8]: Active | inhibition [12]: Active | inhibition [16]: Active | inhibition [17]: Active | inhibition [19]: Active | inhibition [21]: Active | inhibition [22]: Active | inhibition [27]: Active | inhibition [28]: inactive
SMILES: COc1cc(N2CCC(N3CCN(C)CC3)CC2)ccc1Nc1ncc(Cl)c(Nc2ccccc2P(C)(C)=O)n1 [BRIGATINIB]
inhibition (PC-9 [1]): Active | inhibition (BaF3 [2]): Active | inhibition (BaF3 [5]): Active | inhibition (PC-9 [6]): Active | inhibition (BaF3 [7]): Active | inhibition (BaF3 [9]): Active | inhibition (PC-9 [10]): Active | inhibition (BaF3 [11]): Active | inhibition (BaF3 [13]): Dose-Dependent Effect | inhibition (BaF3 [14]): Active | inhibition (PC-9 [15]): Active | Activity (PC-9 [18]): Active | inhibition (PC-9 [20]): Active | Activity (MGH121): Active | Activity [23]: Non-Toxic | inhibition (BaF3 [24]): Dose-Dependent Effect | inhibition (PC-9 [25]): Active | inhibition (BaF3 [26]): Dose-Dependent Effect | inhibition (BaF3 [29]): Dose-Dependent Effect

— ChEMBL document CHEMBL5705906 (Nat Commun, 2017)
